In the test the target is T1, UniProt L7MU75.
T1 sequence (whole entry): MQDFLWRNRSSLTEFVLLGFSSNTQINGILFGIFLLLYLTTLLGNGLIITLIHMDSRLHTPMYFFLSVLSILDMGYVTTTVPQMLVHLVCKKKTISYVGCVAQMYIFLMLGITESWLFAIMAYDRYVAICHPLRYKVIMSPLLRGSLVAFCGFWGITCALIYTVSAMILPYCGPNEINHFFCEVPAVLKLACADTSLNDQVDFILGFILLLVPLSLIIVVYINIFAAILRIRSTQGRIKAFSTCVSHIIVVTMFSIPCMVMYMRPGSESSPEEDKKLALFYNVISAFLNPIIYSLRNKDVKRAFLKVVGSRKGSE
The note with it: stereoisomer not certain. In short, it runs like this:
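Assay methods differ from source to source, frequently being transient luciferase assays in mammalian cell lines. For each receptor–molecule pair, the label responsive (active) applies when the original authors judged the measured signal statistically different from baseline, and non-responsive (inactive) applies otherwise.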
Regarding `CC(C)=CCCC(C)=CCOC(=O)C(C)C`, the “odorant receptor agonist call” value was “inactive”.

As for `OCCc1ccccc1`, the “odorant receptor agonist call” value was “inactive”.

As for `CC(C)CCN`, the “odorant receptor agonist call” value is “inactive”.

Consider `CC1CCC(C(C)C)C(=O)C1` (centres undefined), for which the “odorant receptor agonist call” value was “inactive”.

With `C=CC(=O)CCCCC`, the “odorant receptor agonist call” value was “inactive”.

For `C=CC(=C)CCC=C(C)C`, the “odorant receptor agonist call” value is “inactive”.

As for `CCCC=O`, the “odorant receptor agonist call” value is “inactive”.

For `C=C1C2CCC(C2)C1(C)C` (centres undefined), the “odorant receptor agonist call” value is “inactive”.

With `C=CC(C)=CCC=C(C)CCC=C(C)C`, the “odorant receptor agonist call” value was “inactive”.

With `COc1nccnc1C`, the “odorant receptor agonist call” value was “active”.

As to `CCCCCC(=Cc1ccccc1)C(OC)OC`, the “odorant receptor agonist call” value was “inactive”.

Consider `CCSCC`, for which the “odorant receptor agonist call” value was “inactive”.

For the molecule `C=C(C)C1CC=C(C)CC1` (centres undefined), the “odorant receptor agonist call” value is “inactive”.

For `Cc1ccc(OC(=O)C(C)C)cc1`, the “odorant receptor agonist call” value was “inactive”.

Regarding `CC=CC(=O)C1=C(C)CCCC1(C)C`, the “odorant receptor agonist call” value was “inactive”.

Regarding `CSSCc1ccco1`, the “odorant receptor agonist call” value is “inactive”.

For `O=C(O)C1CCC1`, the “odorant receptor agonist call” value was “inactive”.

Turning to `CC(CC=O)CCCC(C)(C)O` (centres undefined), the “odorant receptor agonist call” value was “inactive”.

Regarding `CCCCCCC(=O)OCCCC`, the “odorant receptor agonist call” value was “inactive”.

In the case of `CCC=CCCC=CC=O`, the “odorant receptor agonist call” value is “inactive”.

Take `OCC=Cc1ccccc1`: the “odorant receptor agonist call” value was “inactive”.

For `CCCCCOC(=O)CC`, the “odorant receptor agonist call” value was “inactive”.

In the case of `Cc1c(C)c(C)c(C=O)c(C)c1C`, the “odorant receptor agonist call” value was “inactive”.

Consider `CC(=O)C1(C)CC2=C(CCCC2(C)C)CC1C` (centres undefined), for which the “odorant receptor agonist call” value is “inactive”.

With `CCCCCCCCCCCO`, the “odorant receptor agonist call” value is “inactive”.

Consider `Cc1ccccc1OC(=O)C(C)C`, for which the “odorant receptor agonist call” value is “inactive”.

As for `CCCCCC(C=O)=Cc1ccccc1`, the “odorant receptor agonist call” value is “inactive”.

Turning to `CC(C)=C1CCC(C)CC1=O` (centres undefined), the “odorant receptor agonist call” value is “inactive”.

Take `CCc1occc(=O)c1O`: the “odorant receptor agonist call” value was “active”.

On to `CCCCCOC(=O)CCC`, for which the “odorant receptor agonist call” value was “inactive”.

`CCCCCCC=CC=O`: the “odorant receptor agonist call” value was “inactive”.

For `CC(=O)OCc1ccc2c(c1)OCO2`, the “odorant receptor agonist call” value is “inactive”.

In the case of `CCCC(C)C(=O)OCC` (centres undefined), the “odorant receptor agonist call” value is “inactive”.

For the molecule `CC(C)CS`, the “odorant receptor agonist call” value is “inactive”.

The values above are taken from the M2OR odorant receptor database.
